Laboratory results taken from ChEMBL document CHEMBL4257453, “Identification of karanjin isolated from the Indian beech tree as a potent CYP1 enzyme inhibitor with cellular efficacy via screening of a natural product repository” (Medchemcomm, 2018).

Legend:
[1] = molecular target: T1, CYP1A2 (Homo sapiens, UniProt P05177); experiment: Inhibition of recombinant human CYP1A2 expressed in baker's yeast-derived microsomes (Sacchrosomes) at 10 uM using 3-cyano-7-ethoxycoumarin substrate by EROD assay relative to control; assay type: ADME; settings: probe 3-cyano-7-ethoxycoumarin
T1 sequence (P05177 whole entry): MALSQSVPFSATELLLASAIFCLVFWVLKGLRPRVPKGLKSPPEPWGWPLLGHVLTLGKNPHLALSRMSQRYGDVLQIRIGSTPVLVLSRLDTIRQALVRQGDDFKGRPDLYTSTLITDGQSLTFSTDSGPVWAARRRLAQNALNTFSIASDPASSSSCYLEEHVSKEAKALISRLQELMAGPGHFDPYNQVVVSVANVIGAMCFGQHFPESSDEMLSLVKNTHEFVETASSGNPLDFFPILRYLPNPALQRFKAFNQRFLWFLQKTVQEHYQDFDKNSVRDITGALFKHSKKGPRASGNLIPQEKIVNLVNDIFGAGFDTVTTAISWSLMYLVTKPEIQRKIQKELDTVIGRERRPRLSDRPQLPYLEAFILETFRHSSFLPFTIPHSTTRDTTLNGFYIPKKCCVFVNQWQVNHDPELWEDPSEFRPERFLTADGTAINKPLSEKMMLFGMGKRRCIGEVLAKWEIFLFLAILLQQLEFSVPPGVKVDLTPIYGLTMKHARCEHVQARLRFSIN
Procedure, shortened: (§1)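 Yeast microsomes carrying recombinant CYP (Sacchrosomes). Substrates per isoform are 7-ethoxyresorufin, 3-cyano-7-ethoxycoumarin, EOMCC or dibenzylfluorescein, read as endpoint fluorescence. Background from compound-only wells without enzyme is subtracted. Independent triplicate runs; α-naphthoflavone positive control.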

[2] = molecular target: Cytochrome P450 2C19 (Homo sapiens, UniProt P33261); experiment: Inhibition of human recombinant CYP2C19 expressed in HEK293 cells using 3-cyano-7-ethoxycoumarin substrate substrate preincubated for 30 mins followed by substrate addition and measured after 60 mins by fluorescence assay relative to control; assay type: ADME, cell-based
Procedure, shortened: (§2)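 HEK293 cells adapted to suspension and transiently transfected with pcDNA3.1 plasmids carrying the individual CYP; 100×10^3 cells per well in triplicate. […] Fluorogenic substrate is then added at 5 μM and fluorescence read for 60 min.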

[3] = molecular target: T2, Cytochrome P450 1A2 (Homo sapiens, UniProt P05177); experiment: Inhibition of human recombinant CYP1A2 expressed in HEK293 cells using 3-cyano-7-ethoxycoumarin substrate preincubated for 30 mins followed by substrate addition and measured after 60 mins by fluorescence assay relative to control; assay type: ADME, cell-based; procedure, shortened: as §2
T2 sequence (P05177 whole entry): T1 sequence (P05177 whole entry)

[4] = molecular target: T3, CYP1B1 (Homo sapiens, UniProt Q16678); experiment: Inhibition of recombinant human CYP1B1 expressed in baker's yeast-derived microsomes (Sacchrosomes) at 10 uM using 7-ethoxyresorufin substrate by EROD assay relative to control; assay type: ADME; settings: probe 7-ethoxyresorufin
T3 sequence (Q16678 whole entry): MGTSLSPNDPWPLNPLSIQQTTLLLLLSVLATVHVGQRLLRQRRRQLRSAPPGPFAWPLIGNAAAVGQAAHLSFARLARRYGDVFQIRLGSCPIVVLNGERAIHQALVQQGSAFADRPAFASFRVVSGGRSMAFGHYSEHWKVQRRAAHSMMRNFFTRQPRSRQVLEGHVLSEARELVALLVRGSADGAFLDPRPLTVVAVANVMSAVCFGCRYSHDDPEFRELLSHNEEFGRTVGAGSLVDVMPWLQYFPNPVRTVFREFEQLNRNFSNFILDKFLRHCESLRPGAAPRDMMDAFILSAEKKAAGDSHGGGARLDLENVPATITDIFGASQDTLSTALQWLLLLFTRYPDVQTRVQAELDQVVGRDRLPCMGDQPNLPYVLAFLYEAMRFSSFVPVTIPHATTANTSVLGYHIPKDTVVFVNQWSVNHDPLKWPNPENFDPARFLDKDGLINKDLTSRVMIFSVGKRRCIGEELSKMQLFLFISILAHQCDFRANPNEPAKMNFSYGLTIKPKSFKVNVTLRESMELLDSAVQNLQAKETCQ
Procedure, shortened: as §1, with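 “(Sacchrosomes). […]” for “(Sacchrosomes).”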

[5] = molecular target: Cytochrome P450 3A4 (Homo sapiens, UniProt P08684); experiment: Inhibition of human recombinant CYP3A4 expressed in HEK293 cells using dibenzylfluorescein substrate substrate preincubated for 30 mins followed by substrate addition and measured after 60 mins by fluorescence assay relative to control; assay type: ADME, cell-based
Procedure, shortened: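 HEK293 cells adapted to suspension and transiently transfected with pcDNA3.1 plasmids carrying the individual CYP; 100×10^3 cells per well in triplicate. Fluorogenic substrate is then added at 5 μM and fluorescence read for 60 min.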

[6] = molecular target: CYP2C9 (Homo sapiens, UniProt P11712); experiment: Inhibition of recombinant human CYP2C9 expressed in baker's yeast-derived microsomes (Sacchrosomes) at 10 uM using 3-cyano-7-ethoxycoumarin substrate by EROD assay relative to control; assay type: ADME; settings: probe 3-cyano-7-ethoxycoumarin
Procedure, shortened: as §1, with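 “(Sacchrosomes). […]” for “(Sacchrosomes).”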

[7] = molecular target: T4, CYP1A1 (Homo sapiens, UniProt P04798); experiment: Inhibition of human recombinant CYP1A1 expressed in HEK293 cells at 10 uM using 7-ethoxyresorufin substrate preincubated for 30 mins followed by substrate addition and measured after 60 mins by fluorescence assay relative to control; assay type: cell-based; settings: HEK293 cells expressing human recombinant CYP1A1, probe 7-ethoxyresorufin; procedure, shortened: as §2
T4 sequence (P04798 whole entry): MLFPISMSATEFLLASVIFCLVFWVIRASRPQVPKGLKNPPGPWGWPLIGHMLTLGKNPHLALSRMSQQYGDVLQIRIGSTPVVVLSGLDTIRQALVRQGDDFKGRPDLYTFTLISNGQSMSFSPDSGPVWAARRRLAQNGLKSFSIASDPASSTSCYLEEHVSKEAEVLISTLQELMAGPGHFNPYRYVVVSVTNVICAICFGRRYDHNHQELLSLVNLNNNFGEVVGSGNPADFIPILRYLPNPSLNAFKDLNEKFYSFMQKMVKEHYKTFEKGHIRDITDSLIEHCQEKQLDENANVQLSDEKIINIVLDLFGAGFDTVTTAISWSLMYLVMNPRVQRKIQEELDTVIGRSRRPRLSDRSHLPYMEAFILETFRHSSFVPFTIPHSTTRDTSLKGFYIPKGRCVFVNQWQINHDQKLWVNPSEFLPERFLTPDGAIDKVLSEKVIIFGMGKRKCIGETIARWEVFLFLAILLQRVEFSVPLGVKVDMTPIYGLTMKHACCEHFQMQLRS

[8] = molecular target: CYP2C19 (Homo sapiens, UniProt P33261); experiment: Inhibition of recombinant human CYP2C19 expressed in baker's yeast-derived microsomes (Sacchrosomes) at 10 uM using 3-cyano-7-ethoxycoumarin substrate by EROD assay relative to control; assay type: ADME; settings: probe 3-cyano-7-ethoxycoumarin
Procedure, shortened: as §1, with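 “(Sacchrosomes). […]” for “(Sacchrosomes).”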

[9] = molecular target: CYP2D6 (Homo sapiens, UniProt P10635); experiment: Inhibition of recombinant human CYP2D6 expressed in baker's yeast-derived microsomes (Sacchrosomes) at 10 uM using 7-ethoxy-methyloxy-3-cyanocoumarin substrate by EROD assay relative to control; assay type: ADME; settings: probe 7-ethoxy-methyloxy-3-cyanocoumarin
Procedure, shortened: as §1, with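 “(Sacchrosomes). […]” for “(Sacchrosomes).”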

[10] = molecular target: Cytochrome P450 2C9 (Homo sapiens, UniProt P11712); experiment: Inhibition of human recombinant CYP2C9 expressed in HEK293 cells using 3-cyano-7-ethoxycoumarin substrate substrate preincubated for 30 mins followed by substrate addition and measured after 60 mins by fluorescence assay relative to control; assay type: ADME, cell-based; procedure, shortened: as §2
[11] = molecular target: T4, CYP1A1; experiment: Inhibition of recombinant human CYP1A1 expressed in baker's yeast-derived microsomes (Sacchrosomes) at 10 uM using 7-ethoxyresorufin substrate by EROD assay relative to control; settings: probe 7-ethoxyresorufin; procedure, shortened: as §1
[12] = molecular target: CYP3A4 (Homo sapiens, UniProt P08684); experiment: Inhibition of recombinant human CYP3A4 expressed in baker's yeast-derived microsomes (Sacchrosomes) at 10 uM using dibenzylfluorescein substrate by EROD assay relative to control; assay type: ADME; settings: probe dibenzylfluorescein
Procedure, shortened: as §1, with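 “(Sacchrosomes). […]” for “(Sacchrosomes).”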

[13] = molecular target: Cytochrome P450 2D6 (Homo sapiens, UniProt P10635); experiment: Inhibition of human recombinant CYP2D6 expressed in HEK293 cells using 7-ethoxy-methyloxy-3-cyanocoumarin substrate substrate preincubated for 30 mins followed by substrate addition and measured after 60 mins by fluorescence assay relative to control; assay type: ADME, cell-based; procedure, shortened: as §2
[14] = molecular target: T5, Cytochrome P450 1B1 (Homo sapiens, UniProt Q16678); experiment: Inhibition of human recombinant CYP1B1 expressed in HEK293 cells using 7-ethoxyresorufin substrate substrate preincubated for 30 mins followed by substrate addition and measured after 60 mins by fluorescence assay relative to control; assay type: ADME, cell-based; procedure, shortened: as §2
T5 sequence (Q16678 whole entry): T3 sequence (Q16678 whole entry)

[15] = molecular target: T6, Cytochrome P450 1A1 (Homo sapiens, UniProt P04798); experiment: Inhibition of human recombinant CYP1A1 expressed in HEK293 cells using 7-ethoxyresorufin substrate preincubated for 30 mins followed by substrate addition and measured after 60 mins by fluorescence assay relative to control; assay type: cell-based; procedure, shortened: as §2
T6 sequence (P04798 whole entry): T4 sequence (P04798 whole entry)

Chain of CYP3A4 (P08684 whole entry): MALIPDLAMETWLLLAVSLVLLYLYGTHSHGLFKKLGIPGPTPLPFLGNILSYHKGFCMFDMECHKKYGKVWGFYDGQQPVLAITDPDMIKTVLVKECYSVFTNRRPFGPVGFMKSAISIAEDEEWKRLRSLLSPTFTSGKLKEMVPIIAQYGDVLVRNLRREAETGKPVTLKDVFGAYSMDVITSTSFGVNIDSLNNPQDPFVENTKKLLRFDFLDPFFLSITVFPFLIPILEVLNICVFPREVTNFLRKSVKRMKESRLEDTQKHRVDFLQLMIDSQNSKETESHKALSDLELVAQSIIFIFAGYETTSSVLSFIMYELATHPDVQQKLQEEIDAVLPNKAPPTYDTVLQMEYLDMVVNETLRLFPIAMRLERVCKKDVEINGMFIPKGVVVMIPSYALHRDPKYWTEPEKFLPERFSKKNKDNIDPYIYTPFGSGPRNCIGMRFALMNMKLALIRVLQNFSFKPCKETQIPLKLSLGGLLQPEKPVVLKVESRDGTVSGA
Chain of Cytochrome P450 3A4 (P08684 whole entry): as above
Chain of Cytochrome P450 2C19 (P33261 whole entry): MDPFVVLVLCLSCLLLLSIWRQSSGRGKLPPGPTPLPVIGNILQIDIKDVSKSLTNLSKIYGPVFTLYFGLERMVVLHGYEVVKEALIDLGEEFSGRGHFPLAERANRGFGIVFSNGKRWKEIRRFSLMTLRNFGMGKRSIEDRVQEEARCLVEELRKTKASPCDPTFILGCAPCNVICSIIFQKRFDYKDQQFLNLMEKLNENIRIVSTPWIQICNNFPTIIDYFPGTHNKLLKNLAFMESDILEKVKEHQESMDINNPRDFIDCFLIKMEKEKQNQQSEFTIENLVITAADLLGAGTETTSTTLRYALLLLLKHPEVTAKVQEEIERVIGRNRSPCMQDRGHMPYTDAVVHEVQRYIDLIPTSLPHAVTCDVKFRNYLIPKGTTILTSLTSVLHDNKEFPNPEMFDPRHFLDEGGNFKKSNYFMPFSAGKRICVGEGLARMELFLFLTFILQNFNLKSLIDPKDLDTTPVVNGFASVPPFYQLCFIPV
Chain of CYP2C19 (P33261 whole entry): as above
Chain of Cytochrome P450 2D6 (P10635 whole entry): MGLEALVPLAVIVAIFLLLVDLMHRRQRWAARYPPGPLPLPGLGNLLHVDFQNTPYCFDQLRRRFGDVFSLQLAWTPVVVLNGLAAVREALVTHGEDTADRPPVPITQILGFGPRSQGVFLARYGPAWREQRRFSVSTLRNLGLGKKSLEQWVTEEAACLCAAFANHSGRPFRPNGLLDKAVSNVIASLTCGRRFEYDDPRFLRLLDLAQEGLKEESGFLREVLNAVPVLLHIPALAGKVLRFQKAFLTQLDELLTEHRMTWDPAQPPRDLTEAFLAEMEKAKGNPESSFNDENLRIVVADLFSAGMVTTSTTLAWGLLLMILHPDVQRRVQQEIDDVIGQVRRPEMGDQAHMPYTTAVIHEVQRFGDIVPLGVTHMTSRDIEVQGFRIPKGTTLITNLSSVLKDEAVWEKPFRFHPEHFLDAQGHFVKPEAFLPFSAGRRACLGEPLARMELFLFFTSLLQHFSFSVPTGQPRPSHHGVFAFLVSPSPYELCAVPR
Chain of CYP2D6 (P10635 whole entry): as above
Chain of CYP2C9 (P11712 whole entry): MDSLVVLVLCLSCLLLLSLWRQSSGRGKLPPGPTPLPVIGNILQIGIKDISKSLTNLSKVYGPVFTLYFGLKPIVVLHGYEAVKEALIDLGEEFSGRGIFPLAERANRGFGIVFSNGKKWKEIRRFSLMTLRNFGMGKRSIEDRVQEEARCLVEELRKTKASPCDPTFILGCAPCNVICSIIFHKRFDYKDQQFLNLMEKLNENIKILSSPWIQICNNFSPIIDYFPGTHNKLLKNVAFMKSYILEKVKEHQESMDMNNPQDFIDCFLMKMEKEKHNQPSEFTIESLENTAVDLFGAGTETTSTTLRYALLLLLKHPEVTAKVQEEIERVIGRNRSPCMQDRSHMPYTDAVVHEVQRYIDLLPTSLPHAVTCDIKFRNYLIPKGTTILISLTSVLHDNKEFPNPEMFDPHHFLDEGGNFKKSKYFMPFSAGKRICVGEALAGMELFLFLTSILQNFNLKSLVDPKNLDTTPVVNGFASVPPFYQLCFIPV
Chain of Cytochrome P450 2C9 (P11712 whole entry): as above

| Compound | inhibition at 10 µM [1] | IC50 [2] | IC50 [3] | Ki [3] | inhibition at 10 µM [4] | IC50 [5] | inhibition at 10 µM [6] | inhibition at 1 h, 10 µM [7] | inhibition at 10 µM [8] | inhibition at 10 µM [9] | IC50 [10] | inhibition at 10 µM [11] | inhibition at 10 µM [12] | IC50 [13] | IC50 [14] | IC50 [15] | Ki [15] |
| --- | --- | --- | --- | --- | --- | --- | --- | --- | --- | --- | --- | --- | --- | --- | --- | --- | --- |
| Nc1nccc(-c2c[nH]c3ccc(Br)cc23)n1 [MERIDIANIN C] | 55% | > 10 µM | 8.72 µM | 8.78 µM | 7% | > 10 µM | 3% | 41% | 2% | 5% | > 10 µM | 50 to 52% | 10% | > 10 µM | 0.213 µM | 9.23 µM | 9.48 µM |
| O=C1C=CC(=O)c2c(O)ccc(O)c21 [NAPHTHAZALIN] | 82% | > 10 µM | 2.16 µM | 2.22 µM | 8% | > 10 µM | 5% | 78% | 4% | 5% | > 10 µM | 79 to 99% | 15% | > 10 µM | > 10 µM | 3.82 µM | 3.66 µM |
| COc1c2ccoc2c(OCC=C(C)C)c2oc(=O)ccc12 [PHELLOPTERIN] | 96% | > 10 µM | 0.42 µM | 0.38 µM | 98% | > 10 µM | 3% | 90% | 5% | 20% | > 10 µM | 87 to 97% | 12% | > 10 µM | 0.22 µM | 0.58 µM | 0.62 µM |
